Source: PubChem (several laboratories)
Most compounds without a hit are left out; they make up all but 7.1% or so of the library.
HCT116 bCat-KO – primary screen for growth suppressors in beta-catenin knockout HCT116 cells (colon tumor, human). HCT116 beta-catenin knockout viability, CellTiter-Glo, 60 h; stronger effect = lower value. viability, % at 10 µM. 140,000 tested, 1.5% active;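 active = viability at or under a set limit, the compound median less 4 SD, cut at about 6% in these data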;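 note: 0% = Hyamine 1622 control at 20 µM and 100% = untreated cell control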
H69AR growth 86K – proliferation blockers of H69AR lung cancer cells, primary screen, cell-based, human, 86K library; H69AR lung tumor viability, ATP luminescence, 72 h; stronger effect = lower value; viability, % at 10 µM; 85,000 tested, 6% active; AID 598, 2007;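 active = viability at or below 40%; inactive = viability above 40%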;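 note: multidrug resistant small cell line overexpressing MRP-1 efflux transporter; 100% = mean luminescence of untreated control wells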
PTEN del growth – growth suppression of PTEN-null HCT116, primary screen, cell-based, CellTiter-Glo; HCT116 PTEN-null viability, 60 h; stronger effect = lower value; viability, % at 10 µM; 140,000 tested, 1.2% active; AID 827, 2007;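 active = viability at or below a set limit, 4 SD under the median of all tested compounds, cut at about 3.7% in these data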;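 note: PTEN knockout HCT116 line with beta catenin targeted HCT116 as companion control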
Cav3 T inh – Cav3.2 calcium influx blockers – cell-based, Fluo-4 calcium fluorescence, FDSS, MLSMR library, primary screen; Voltage-dependent T-type calcium channel subunit alpha-1H (Homo sapiens), O95180; Cav3.2-expressing cells; stronger effect = lower value; B-score at 10 µM; 100,000 tested, 4% active; AID 449739, 2010;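 active = single-dose well whose peak fluorescence ratio is a statistical outlier from its plate by either plate-standardised score or position-corrected B-score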
Target sequence (O95180 whole entry, looked up): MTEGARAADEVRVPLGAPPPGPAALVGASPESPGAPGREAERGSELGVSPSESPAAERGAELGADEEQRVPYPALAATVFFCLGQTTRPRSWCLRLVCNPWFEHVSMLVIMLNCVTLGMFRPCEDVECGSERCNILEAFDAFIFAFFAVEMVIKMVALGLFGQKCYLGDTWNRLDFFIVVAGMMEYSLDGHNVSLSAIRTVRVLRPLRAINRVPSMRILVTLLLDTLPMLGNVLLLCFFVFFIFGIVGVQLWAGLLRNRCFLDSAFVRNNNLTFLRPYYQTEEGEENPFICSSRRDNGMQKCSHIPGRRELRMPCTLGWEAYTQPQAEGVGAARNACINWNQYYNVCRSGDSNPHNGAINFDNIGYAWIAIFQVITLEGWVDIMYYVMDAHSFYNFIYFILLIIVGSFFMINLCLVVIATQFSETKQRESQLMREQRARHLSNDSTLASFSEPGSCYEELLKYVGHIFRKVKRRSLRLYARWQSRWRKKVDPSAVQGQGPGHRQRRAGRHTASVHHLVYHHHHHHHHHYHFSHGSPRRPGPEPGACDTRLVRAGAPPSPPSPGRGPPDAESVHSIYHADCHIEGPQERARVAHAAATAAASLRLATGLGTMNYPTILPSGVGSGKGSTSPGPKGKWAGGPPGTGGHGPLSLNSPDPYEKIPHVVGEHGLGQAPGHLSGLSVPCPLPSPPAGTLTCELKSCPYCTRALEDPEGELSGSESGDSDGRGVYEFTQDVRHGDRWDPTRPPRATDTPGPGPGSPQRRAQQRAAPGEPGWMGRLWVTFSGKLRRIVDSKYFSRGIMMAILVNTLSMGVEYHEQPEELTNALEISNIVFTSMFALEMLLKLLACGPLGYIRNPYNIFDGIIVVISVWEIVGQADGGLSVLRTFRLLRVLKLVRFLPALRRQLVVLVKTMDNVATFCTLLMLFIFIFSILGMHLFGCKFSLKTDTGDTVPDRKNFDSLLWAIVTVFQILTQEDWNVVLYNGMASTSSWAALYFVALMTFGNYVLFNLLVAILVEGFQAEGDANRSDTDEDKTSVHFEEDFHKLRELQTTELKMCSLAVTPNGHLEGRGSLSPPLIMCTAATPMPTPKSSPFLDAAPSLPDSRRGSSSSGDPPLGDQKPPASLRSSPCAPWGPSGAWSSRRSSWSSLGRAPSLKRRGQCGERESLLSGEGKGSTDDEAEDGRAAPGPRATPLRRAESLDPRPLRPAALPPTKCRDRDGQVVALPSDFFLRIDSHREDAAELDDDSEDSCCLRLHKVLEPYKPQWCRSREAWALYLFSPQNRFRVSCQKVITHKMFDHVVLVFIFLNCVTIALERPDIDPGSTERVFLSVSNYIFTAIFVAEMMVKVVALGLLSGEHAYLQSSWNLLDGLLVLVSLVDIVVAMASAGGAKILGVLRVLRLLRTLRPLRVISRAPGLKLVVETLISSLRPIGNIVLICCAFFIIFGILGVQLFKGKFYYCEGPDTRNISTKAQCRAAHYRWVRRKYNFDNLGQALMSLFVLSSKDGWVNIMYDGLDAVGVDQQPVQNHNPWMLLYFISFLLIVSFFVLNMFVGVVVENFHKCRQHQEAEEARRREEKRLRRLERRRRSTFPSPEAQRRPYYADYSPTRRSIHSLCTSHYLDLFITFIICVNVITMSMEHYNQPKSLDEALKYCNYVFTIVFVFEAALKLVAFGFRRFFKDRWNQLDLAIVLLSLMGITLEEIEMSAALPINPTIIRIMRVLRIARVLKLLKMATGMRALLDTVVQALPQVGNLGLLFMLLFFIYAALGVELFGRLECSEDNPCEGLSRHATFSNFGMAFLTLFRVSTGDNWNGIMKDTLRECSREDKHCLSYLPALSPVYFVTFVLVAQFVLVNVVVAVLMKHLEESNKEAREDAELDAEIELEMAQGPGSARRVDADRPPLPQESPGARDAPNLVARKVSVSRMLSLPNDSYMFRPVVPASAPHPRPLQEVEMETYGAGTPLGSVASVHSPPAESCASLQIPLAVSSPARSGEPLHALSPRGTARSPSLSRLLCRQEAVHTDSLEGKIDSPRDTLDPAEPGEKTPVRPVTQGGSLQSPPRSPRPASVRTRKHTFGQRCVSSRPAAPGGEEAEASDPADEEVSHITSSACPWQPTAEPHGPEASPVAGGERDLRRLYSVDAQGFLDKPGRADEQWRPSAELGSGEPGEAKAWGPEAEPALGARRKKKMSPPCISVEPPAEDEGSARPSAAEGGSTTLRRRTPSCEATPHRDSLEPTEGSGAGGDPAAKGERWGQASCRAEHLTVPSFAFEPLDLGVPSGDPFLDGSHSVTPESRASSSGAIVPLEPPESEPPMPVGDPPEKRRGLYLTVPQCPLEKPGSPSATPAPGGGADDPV
HUVEC prolif 384 – inhibitors of HUVEC proliferation, primary screen, cell-based, 384-well; CellTiter-Glo luminescence, 72 h; stronger effect = lower value; viability, % at 10 µM (by protocol); 86,000 tested, 1.1% active; AID 648, 2007;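 active = viability at or below 30%; inactive = viability above 30%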;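 note: 100% = median luminescence of DMSO-only cell control wells on each plate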
Fibroblast inh – antiproliferative effect on LL 47 fibroblasts – human, LL 47 cells, CellTiter-Glo luminescence, primary screen; viability, % at 10 µM; LL 47 human lung fibroblast viability, ATP luminescence; stronger effect = lower value; AID 719, 2007; 85,000 tested, 1.1% active;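 active = viability at or below 50% in the single dose screen; inactive = viability above 50%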;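 note: compound exposure lasted 72 h before the ATP readout; 100% = median luminescence of untreated cell-only wells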
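Signal: luminescent ATP detection, CellTiter-Glo; assay system: LL 47 human lung fibroblasts; input: 1,150 cells/well; incubation: overnight cell rest, 72 h compound treatment at 37 °C; measure: % viability versus median cells-only luminescence; medium: IMEM growth medium with 15% fetal bovine serum; dosing: compound addition at 0.1% DMSO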
* marks the source's active call; other numbers are inactive results; . = not tested or not shown.

SMILES | HCT116 bCat-KO | H69AR growth 86K | PTEN del growth | Cav3 T inh | HUVEC prolif 384 | Fibroblast inh
Cc1ccc(Sc2ccc(N)cc2C#N)cc1 | . | . | . | -2.1 | . | .
C=CCn1c(SCC(=O)N2CC(=O)Nc3ccccc32)nc2scc(-c3cccs3)c2c1=O | 57.6 | 95.3 | 48.3 | -7.19* | 75.9 | 85.1
Cc1ccc(OCC(=O)Nc2ccc(O)c(-c3nc4ccccc4o3)c2)cc1 | 86.1 | 13.1* | 71.4 | . | 3.0* | 53.7
CCOC(=O)c1c(NC(=O)CSc2nnc(CNc3ccc(Cl)cc3)o2)sc(C)c1C | 84.3 | 81.0 | 74.4 | -1.44 | 84.0 | 90.4
COc1ccccc1/C=C/C(=O)NCC(=O)N/N=C/c1cc(Br)ccc1OC | 58.8 | 18.6* | 53.5 | -9.34* | 72.5 | 80.2
COc1ccc(N(C(C)C(=O)N/N=C/c2ccc(OC(C)C)cc2)S(C)(=O)=O)cc1 (centres undefined) | 96.3 | . | 102.9 | -0.611 | . | .
Cn1c(C(C#N)C(=O)c2ccco2)nc2ccccc21 (centres undefined) | 74.4 | 32.6* | 73.3 | 1.14 | 89.4 | 79.9
CN(C)c1nc(N(C)C)nc(N(C#N)CN2C(=O)c3ccccc3C2=O)n1 | 95.4 | . | 97.7 | . | . | .
CCN1CC(CCN2CCOCC2)C(c2ccccc2)(c2ccccc2)C1=O (centres undefined) | . | . | . | 0.907 | . | .
Cc1cc(NC(=O)C2CCN(S(=O)(=O)c3cnc[nH]3)CC2)ccc1Br | 95.6 | 65.8 | 97.2 | 1.03 | 92.0 | 99.9
CN(C)c1ccc(N=Nc2ccccc2C(=O)OCC(=O)N(C)c2ccccc2)cc1 | 60.0 | . | 90.8 | . | . | .
COc1ccc(NS(=O)(=O)c2cc(C)ccc2NC(=O)c2cc(C)oc2C)cc1 | 10.9 | 29.4* | 12.0 | -6.91* | 38.9 | 55.5
Cc1ccc(N)c(C(O)(C(F)(F)F)C(F)(F)F)c1 | 91.9 | 92.1 | 90.4 | -0.327 | 99.5 | 106.1
O=C(CC12CCC(CC1)C2)NCc1ccc2c(c1)OCO2 | 94.7 | 100.8 | 93.4 | 1.02 | 98.3 | 103.6
Cc1cc2cc(CNC(=O)c3ccc(Br)o3)ccc2[nH]1 | . | 105.9 | . | -6.04* | 96.3 | 104.1
COc1ccc2c(c1)c(=O)oc1cc3occ(C(C)(C)C)c3cc12 | 94.9 | 12.8* | 87.4 | . | 40.2 | 58.5
CCN(CC)Cc1cc(NC2=NS(=O)(=O)c3ccccc32)ccc1OC(=O)c1ccccc1 | 98.0 | . | 99.1 | . | . | .
Cc1cc(C)c2c(-n3cccc3)c(C(=O)NNS(=O)(=O)c3ccc(Br)cc3)sc2n1 | 104.8 | . | 96.8 | -4.69* | . | .
CN1CCC/C1=C/C=C1\SC(=S)NC1=O | 99.6 | . | 86.3 | . | . | .
CCOC(=O)c1ccc(Nc2nnc(C(C)(C)C)c(=O)[nH]2)cc1 | 49.8 | 2.6* | 44.4 | -1.94 | 54.7 | 69.4
C[C@H]1CCC[C@@]2(O[C@H](CCO)C[C@@H](O)[C@@H]2O)O1 | . | . | . | -0.0106 | . | .
O=C(CSc1nc2cc(Cl)ccc2c(=O)n1Cc1ccco1)Nc1ccc(S(=O)(=O)N2CCOCC2)cc1 | 90.5 | . | 86.3 | . | . | .
COc1ccc(/C(C#N)=C/c2c(-c3ccc(Cl)cc3)nc3c(C)cccn23)cc1 | 79.8 | . | 76.6 | -5.75* | . | .
CCOC(=O)/C=C1\SCC(=O)N1CCOc1cccc(Br)c1 | 103.0 | 104.0 | 94.6 | -4.29* | 89.4 | 106.6
Cc1cc(C(=O)CN2C(=O)NC3(CCCc4ccccc43)C2=O)c(C)n1Cc1cccs1 (centres undefined) | 40.5 | 104.4 | 51.9 | -7.44* | 70.0 | 90.2
SMILES | HCT116 bCat-KO | H69AR growth 86K | PTEN del growth | Cav3 T inh | HUVEC prolif 384 | Fibroblast inh
Cc1ccccc1-c1nnc(SCc2ccccc2)o1 | 74.1 | . | 80.2 | 0.176 | 100.8 | 99.3
Cc1ccc2c(c1)c1cccc3c1n2CCN3CCC(N)=O | 73.0 | 95.4 | 60.5 | 0.00211 | 21.2* | 85.9
NS(=O)(=O)c1ccc(NC(=S)Nc2cc(Cl)c(Cl)cc2Cl)cc1 | 97.7 | . | 92.5 | . | . | .
c1coc(CN(Cc2ccco2)c2ncnc3c2oc2ccccc23)c1 | 28.5 | 22.1* | 20.7 | -3.74 | 56.4 | 83.7
O=C(c1ccc(F)cc1)C1CCN(CCn2c(=S)[nH]c3ccccc3c2=O)CC1 | . | . | . | -4.82* | . | .
CCCn1nc(NC(=O)c2cccs2)c2cc3cc(OC)ccc3nc21 | 69.4 | . | 65.3 | -0.137 | . | .
